Source: PubChem BioAssay (Johns Hopkins Ion Channel Center)
The list is not random: actives were taken first. Their share in the collection is about 2.9%.
Kir21 inh – inhibitors of mouse Kir2.1 inward-rectifier potassium channel; HEK293-Kir2.1, FluxOR thallium flux fluorescence; active compounds read low; B-score at 10 µM; 0.85% of 310,000 active; AID 1672, 2009;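 active means fluorescence ratio B-score at or below minus 3 SD of library scores, with starting-brightness B-score within 2 SD, cut at about -4.2 in these data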;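 further: channel flux triggered by added potassium and thallium sulfate stimulus; B-score of peak minus minimum fluorescence over baseline after thallium stimulus; more negative B-score means stronger Kir2.1 block with less thallium influx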
Target sequence (P35561 whole entry, looked up): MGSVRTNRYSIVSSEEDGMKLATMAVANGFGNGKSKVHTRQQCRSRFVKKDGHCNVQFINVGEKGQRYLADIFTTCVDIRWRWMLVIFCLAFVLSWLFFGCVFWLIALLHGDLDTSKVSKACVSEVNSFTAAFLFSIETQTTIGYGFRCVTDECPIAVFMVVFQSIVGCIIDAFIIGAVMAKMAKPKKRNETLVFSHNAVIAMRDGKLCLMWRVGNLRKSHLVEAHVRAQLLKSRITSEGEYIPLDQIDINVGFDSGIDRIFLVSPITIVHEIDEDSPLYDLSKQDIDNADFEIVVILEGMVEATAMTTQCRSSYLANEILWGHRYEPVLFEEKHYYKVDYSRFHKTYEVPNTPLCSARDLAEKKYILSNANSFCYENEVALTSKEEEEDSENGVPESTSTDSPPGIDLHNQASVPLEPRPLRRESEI
TRPC4 block – inhibitors of mouse TRPC4 channel, primary screen, Fluo4 calcium, HEK293 TRPC4beta/mu-opioid cells; 0.39% of 300,000 active; Short transient receptor potential channel 4 (Mus musculus), Q9QUQ5; AID 2247, 2010; DAMGO-evoked Fluo4 calcium flux; active compounds read low; B-score at 10 µM;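 active means B-score over 3 SD under the library average, no early fluorescence shift, positive overall ratio signal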
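test system = HEK293 cells with stable TRPC4beta plus mu-opioid receptor expression | detection = Fluo4 Ca2+ flux fluorescence | read-out = integrated fluorescence ratio relative to baseline, converted to per-well B score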
TRPC4 agonist – activators of mouse TRPC4 channel, primary screen, Fluo4 calcium, HEK293 TRPC4beta/mu-opioid cells; Short transient receptor potential channel 4 (Mus musculus), Q9QUQ5; B-score at 10 µM; Fluo4 calcium fluorescence; active compounds read high; 0.49% of 310,000 active; AID 2237, 2010;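 active means B-score above 5 SD of library B-scores, and initial fluorescence ratio not above library mean plus 5 SD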;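 further: positive B-score marks a calcium rise read as TRPC4 activation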
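Test system: HEK293 cells stably co-expressing mouse TRPC4beta and mu-opioid receptor | Schedule: Fluo4 dye loading 45 min at room temperature, 110 s recording | Measured by: Kinetic Fluo4 calcium fluorescence, 5 s baseline at 1 Hz | Evaluation: B score of integrated ratio | Controls: Buffer (low) and maximal DAMGO (high)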
TRPC4 PAM – positive allosteric modulators of TRPC4, primary screen, cell-based, mouse TRPC4beta, HEK293 mu-opioid, Fluo-4 calcium; DAMGO EC20, Fluo-4 Ca2+ flux; active compounds read high; B-score at 10 µM; 0.42% of 310,000 active; AID 2227, 2009;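 active means B-score of calcium response area above 5 SD of library B-scores, with initial fluorescence ratio within 5 SD of library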;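 further: B-score of integrated fluorescence ratio over time as area under calcium response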
TRPC6 activator – mouse TRPC6 channel activators, primary screen, cell-based, HEK293, membrane potential dye | AID 2550, 2010 | HEK293-TRPC6 membrane potential dye fluorescence; active compounds read high | 0.13% of 310,000 active | B-score at 10 µM;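 active means B-score of the integrated fluorescence ratio above library mean plus 3 SD, and starting fluorescence ratio within library mean plus 5 SD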;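 further: higher score means more depolarization so channel activation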
TRPC6 inh – mouse TRPC6 channel inhibitors, primary screen, cell-based, HEK293, membrane potential dye. ACh-evoked depolarization; active compounds read low. B-score at 10 µM. 1.1% of 310,000 active. AID 2553, 2010;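 active means B-score under library mean minus 3 SD, initial fluorescence not abnormally high, positive integrated signal ratio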;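 further: B-score derived from integrated fluorescence ratio over the kinetic read; more negative B-score means stronger inhibition of depolarization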
HEK293 MPD ctr – parental HEK293 membrane potential modulation, confirmation, counter-screen for TRPC6 modulator project, cell-based; shares compounds with TRPC6 inh; membrane potential dye fluorescence; membrane potential signal change, % at 10 µM; 51% of 2,400 active; AID 488924, 2010;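 active means membrane potential signal moves up or down beyond 5 SD from buffer-only wells, on both duplicate plates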
HEK293 MPD ctr 2 – parental HEK293 nonspecific activity of TRPC6 modulators, second screen; membrane potential dye fluorescence; after compound, maximal acetylcholine stimulation; 14% of 2,400 active; shares compounds with TRPC6 inh; inhibition, % at 10 µM;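 active means membrane potential signal drops by more than 5 SD from the mean control signal, in both duplicate plates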;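 further: plate controls were acetylcholine ECmax control wells for no effect and buffer only wells for full effect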
TRPC4 ctr mod – TRPC4 modulation by TRPC6 hit compounds, confirmation, selectivity assay for TRPC6 modulator project, cell-based, HEK293 TRPC4/mu-opioid, membrane potential dye, mouse; shares compounds with TRPC6 inh; membrane potential fluorescence; percent change from control (negative = decrease, positive = increase), % at 10 µM; 69% of 2,400 active; AID 488927, 2010;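 active means membrane potential signal moved up or down beyond 5 SD of buffer control wells, in both duplicate plates, actives on both sides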;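 further: plate controls were assay buffer wells for no effect and DAMGO maximal-effect wells for full effect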
TRPC4 ctr inh 2 – mouse TRPC4 off-target activity of TRPC6 modulators, second screen. shares compounds with TRPC6 inh. HEK293 TRPC4/mu-opioid, membrane potential dye fluorescence; stimulated with maximal-effect DAMGO. inhibition, % at 10 µM. 55% of 2,400 active;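 active means drop in membrane potential signal beyond 5 SD of the control wells in both duplicate plates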;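 further: TRPC4 counter screen for TRPC6 hits run under conditions tuned for TRPC6 not TRPC4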
TRPC6 block conf – mouse TRPC6 channel inhibitors, confirmation, HEK293 cells, membrane potential dye, duplicate | 43% of 3,300 active | inhibition, % at 10 µM | shares compounds with TRPC6 inh | ACh-evoked depolarization;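 active means fluorescence ratio falls more than 5 SD below the full-stimulation control mean, in both duplicate runs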;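 further: integrated fluorescence ratio of peak minus minimum over baseline after agonist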
TRPC6 act conf – mouse TRPC6 channel activators, confirmation, HEK293 cells, membrane potential dye, duplicate; shares compounds with TRPC6 inh; HEK293-TRPC6 membrane potential dye fluorescence, FDSS; activation, % at 10 µM; 11% of 2,800 active; AID 488961, 2010;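 active means ratio signal rise beyond 5 SD above unstimulated control wells' mean, seen in both duplicate runs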;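 further: plate controls were buffer EC0 wells for no effect and acetylcholine ECmax response for full effect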
* hit, by the source's call; i = inactive; nt = no result shown.

SMILES	Kir21 inh	TRPC4 block	TRPC4 agonist	TRPC4 PAM	TRPC6 activator	TRPC6 inh	HEK293 MPD ctr	HEK293 MPD ctr 2	TRPC4 ctr mod	TRPC4 ctr inh 2	TRPC6 block conf	TRPC6 act conf
CCC(CC)c1nnc(NC(=O)c2ccc(S(=O)(=O)N3CCc4ccccc4C3)cc2)s1	1.1	i	i	i	i	i	nt	nt	nt	nt	nt	nt
CN(/C(=N/S(=O)(=O)c1ccccc1)c1ccccc1)S(=O)(=O)c1ccccc1	-1.4	i	i	i	i	-6.5*	i	i	10%*	i	i	i
CCOC(=O)c1c(N2C(=O)Nc3ccccc3N2O)sc2c1CCCCC2	-0.01	i	i	i	i	i	nt	nt	nt	nt	nt	nt
CCOc1ccc(C(=O)O/N=C(\N)c2ccccn2)cc1OCC	0.48	i	i	i	i	-5.9*	-94%*	i	-22%*	i	i	i
COCCCn1c(=N)c(C(=O)NC2CCCCC2)cc2c(=O)n3ccccc3nc21	1.4	i	i	i	i	-6.1*	i	i	i	49%*	64%*	i
CCN1CCN(C(=O)c2cc3c(-c4ccc(Cl)cc4)nn(C)c3s2)CC1	-1.2	i	i	i	i	i	nt	nt	nt	nt	nt	nt
CCc1ccc(/C=C2/SC(=S)N(CCC(=O)NCCCN3CCOCC3)C2=O)cc1	-1.8	i	i	i	i	-5.8*	i	i	i	45%*	39%*	i
COC(=O)c1c(N2C(=O)Nc3ccccc3N2O)sc2c1CCCC2	-0.7	i	i	i	12*	i	155%*	i	18%*	i	i	76%*
C(=N\n1cnnc1)/c1ccc2ncccc2c1	1.7	i	i	i	i	-7.7*	-280%*	i	-37%*	50%*	i	i
Cn1ccnc1C1CCCCN1Cc1nc(-c2ccc3c(c2)OCO3)no1 (centres undefined)	-0.79	i	i	i	i	-5.3*	184%*	62%*	44%*	40%*	48%*	nt
CCOC(=O)c1c(NC(=O)CSc2nnc(C)s2)sc2c1CCN(C)C2	0.72	i	i	i	i	-5.8*	-65%*	i	-16%*	i	i	i
